Screening data: PubChem BioAssay, several laboratories
OX1R antag-1 = OX1R (HCRTR1) antagonists, primary screen, fluorescence, CHO/OX1R cells, Fluo-8 calcium, orexin A; actives 0.43% (n = 330,000); Fluo-8 calcium fluorescence; AID 434989, 2010; inhibition, % at 5 µM; Orexin/Hypocretin receptor type 1 (Homo sapiens), O43613;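 active = inhibition above its plate's threshold, mean inhibition of all tested compounds on the plate plus 3 SD, cut at about 37% in these data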
Target sequence (O43613 whole entry, looked up): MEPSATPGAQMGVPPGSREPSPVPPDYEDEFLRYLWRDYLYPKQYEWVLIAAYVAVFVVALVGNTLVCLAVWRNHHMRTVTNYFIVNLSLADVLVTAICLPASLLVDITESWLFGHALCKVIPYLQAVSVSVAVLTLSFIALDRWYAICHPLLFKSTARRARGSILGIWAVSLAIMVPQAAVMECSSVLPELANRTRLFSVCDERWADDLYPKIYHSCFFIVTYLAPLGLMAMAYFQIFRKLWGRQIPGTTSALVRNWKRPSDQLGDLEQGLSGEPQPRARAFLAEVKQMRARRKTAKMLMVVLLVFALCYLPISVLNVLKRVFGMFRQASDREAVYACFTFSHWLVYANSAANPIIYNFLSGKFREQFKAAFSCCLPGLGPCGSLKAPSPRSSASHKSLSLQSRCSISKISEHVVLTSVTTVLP
TAAR1 agonist = human TAAR1 agonists, primary screen, Fluo-8 calcium fluorescence, CHO RD-HGA16 cells; Trace amine-associated receptor 1 (Homo sapiens), Q96RJ0; vehicle wells 0%, saturating PEA agonist 100%; actives 0.99% (n = 360,000); AID 624467, 2012; activation, % at 3 µM;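 active = activation above the mean activation of all test compounds in the run plus 3 SD, cut at about 38% in these data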
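Test system: RD-HGA16 (CHO) cells co-expressing Gα16 and hTAAR1 / Benchmarks: DMSO vehicle as 0%, PEA at EC100 as 100% / Repeats: no replicates (n 1) / Measure: % activation from peak over basal fluorescence ratio, DMSO-to-PEA scaled / Timing: 17-24 h plating, Fluo-8 75 min 37 °C, 30 min RT / Technique: kinetic Fluo-8 calcium fluorescence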
TAAR1 antagonist = human TAAR1 antagonists, primary screen, Fluo-8 calcium fluorescence, CHO RD-HGA16 cells; inhibition, % at 3 µM; antagonist; AID 624466, 2012; actives 1.5% (n = 360,000); Trace amine-associated receptor 1 (Homo sapiens), Q96RJ0;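 active = inhibition above a per-plate cutoff, the mean inhibition of test compounds on that plate plus 3 SD, cut at about 49% in these data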
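test system = CHO RD-HGA16 cells bearing hTAAR1 | replication = singlicate | controls = DMSO-only wells and EC80 β-PEA-stimulated wells | reagent = EC80 β-phenethylamine stimulus | read-out basis = percent inhibition of PEA-evoked calcium signal, max/basal emission ratio | schedule = seeding 17-24 h prior, 75-min 37 °C, 30-min RT dye loading | signal = kinetic Fluo-8 calcium fluorescence measurement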
OX1R antag-2 = antagonists of human orexin 1 receptor (OX1R); inhibition, % at 6.6 µM; AID 485270, 2010; actives 1.8% (n = 330,000); OX1R-expressing cells, FRET antagonist read-out; in the data active = inhibition mostly above about 38%, no sharp cut-off; inactive = mostly below about 40%
CHO parental Ca = ATP-evoked calcium signal inhibitors, parental CHO, primary screen, counter-screen for OX1R antagonist project, cell-based, fluorescence, Fluo-8 calcium dye; parental CHO-K1, ATP-induced calcium, Fluo-8 fluorescence; inhibition, % at 5.6 µM; actives 0.63% (n = 330,000);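 active = inhibition above that plate's mean sample inhibition plus 3 SD, cut at about 26% in these data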
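Test system: untransfected parental CHO cell line; also added: ATP stimulus; dosing: 5.6 µM, single dose; signal: calcium-sensitive Fluo-8 fluorescence; measure: percent inhibition of ATP-evoked calcium rise, normalized to controls; benchmarks: low control ATP plus DMSO, high control DMSO only; replication: one well per compound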
NTR1 agonist = agonists of human NTR1, primary screen, imaging, U2OS cells, beta-arrestin-GFP, high content. actives 0.17% (n = 330,000). NTR1-U2OS beta-arrestin-GFP spot imaging, agonist mode. activation, % at 20 µM. Neurotensin receptor type 1 (Homo sapiens), P30989;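 active = activation at or above 40% of the spot to cytoplasm intensity ratio, with at least 20 cells analyzed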
Hits are given with their value; - = inactive; . = no result given. The list is not random: actives were taken first. Their share in the collection is about 4%.

SMILES | OX1R antag-1 | TAAR1 agonist | TAAR1 antagonist | OX1R antag-2 | CHO parental Ca | NTR1 agonist
CCOc1ccc(C(=O)/C=C/c2cn(CN3CCN(C)CC3)c3ccccc23)cc1 | - | - | - | 57 | - | 49
NC(=O)c1c(N)[nH]c(C(=O)c2ccccc2)c1-c1ccc(Cl)cc1Cl | . | - | - | . | . | .
COc1ccccc1C(=O)NCC(=O)NCCC(c1ccccc1)c1ccccc1 | - | - | - | - | - | -
COc1ccccc1N1CCN(c2ccc3c(c2)S(=O)(=O)c2cccc(C(=O)NCc4ccc(F)cc4)c2C3=O)CC1 | . | - | 56.5 | . | . | .
COc1ccccc1CNC(=O)Nc1nc(C(N)Cc2ccc(Cl)cc2)cs1 (stereo not given) | . | 45 | 51 | . | . | .
Cc1ccc(S(=O)(=O)N2CCN(C(=O)c3ccc(COc4ccccc4)o3)CC2)cc1 | - | - | - | - | - | -
O=C1c2ccccc2S(=O)(=O)c2cc(N3CCC4(CC3)OCCO4)ccc21 | - | - | - | - | - | -
CN(C[C@H](Cc1ccccc1)N(C[C@@H](Cc1cccc2ccccc12)N(CCc1ccccc1)N=O)N=O)N=O | - | 41 | - | - | - | -
O=C(NNC(=O)C1CC=CCC1)c1ccccc1O (stereo not given) | - | - | - | - | - | -
COC(=O)C1=C(C)N(C)C(=NCc2ccccc2)NC1CCc1ccccc1 (stereo not given) | . | - | - | . | . | .
CC(C)(C)c1cc(C(=O)Nc2ccc(F)cc2)n(Cc2ccc(F)cc2)n1 | - | - | 65 | - | - | -
CCCc1c(-c2ccccc2OC)ncn1CCc1ccccc1OC | . | - | - | . | . | .
CC(C)c1ccc(/C=C/C(=O)NC(=S)Nc2ccc(CN3CCOCC3)cc2)cc1 | - | - | 67 | - | - | -
COc1ccccc1C(=O)OCC#CCSc1nnc(-c2cccc3ccccc23)o1 | - | - | - | 49 | - | -
COc1ccc(C)cc1NC(=O)CN1CCCN(S(=O)(=O)c2ccc(Br)cc2)CC1 | - | - | - | - | - | -
Nc1[nH]c(C(=O)c2ccc(Br)cc2)c(-c2ccc(F)cc2)c1C(=O)NCCc1c[nH]c2ccccc12 | . | - | - | . | . | .
CN(C)c1nc(N)nc(CSc2nnnn2-c2ccc(Cl)cc2)n1 | . | - | - | . | . | .
O=C(Nc1ccc(-c2nnco2)cc1)c1ccccc1 | - | - | - | - | - | -
CCNC(=S)N=Nc1c(O)[nH]c2ccc([N+](=O)[O-])cc12 | - | - | - | 46 | - | -
O=C(c1ccccc1)c1ccc2nc(-c3ccc(NC(=O)c4ccccc4Br)cc3)[nH]c2c1 | - | - | 68 | - | - | -
C/C(=N\Nc1ccc(S(N)(=O)=O)cc1[N+](=O)[O-])c1ccco1 | - | - | - | 41 | - | -
CC(C)c1ccc(CNC(=O)C(=O)Nc2nccs2)cc1 | - | - | - | - | - | -
COc1ccc(C(=O)CSc2nnc(NC(=O)C3CC(=O)N(c4ccccc4C)C3)s2)cc1 (stereo not given) | - | - | 52.8 | - | - | -
CC(Sc1nc(N)cc(N)n1)C(=O)NCCC1=CCCCC1 (stereo not given) | - | 38 | - | - | - | -
CN(C)c1ccc(/C=C2\CCC/C(=C\c3ccccc3)C2=O)cc1 | - | - | - | - | 51 | .
SMILES | OX1R antag-1 | TAAR1 agonist | TAAR1 antagonist | OX1R antag-2 | CHO parental Ca | NTR1 agonist
O=[n+]1c2c(n([O-])c3cc(F)c(N4CCCC4)cc31)CCCC2 | - | - | - | 52 | - | -
COc1ccc(/C=C/C(=O)Nc2ccc3c(c2)CCC3)cc1OC | - | - | - | 73 | - | -
CC(Oc1ccccc1)C(=O)OCC(=O)Nc1sccc1C(N)=O (stereo not given) | - | - | - | - | - | -
O=C(CC1Sc2ccccc2NC1=O)OC(C(=O)NCCc1ccccc1)c1cccnc1 (stereo not given) | - | - | 53 | - | - | -
CC(C)[C@H](NC(=O)c1ccc(Cl)cc1Cl)C(=O)N1CCC[C@H]1C(=O)NCc1ccccc1 | . | - | - | . | . | .
COc1ccc(S(=O)(=O)/N=C2/C=CC(=O)C(C)=C2C)cc1 | - | . | . | - | - | -
CCN(CC)CCOC(=O)c1ccc(NC(=O)c2ccc(Cl)c(S(=O)(=O)N3CCCCCC3)c2)cc1 | - | - | - | - | - | -
CCCCOc1ccc(-c2nnn(CC(=O)Nc3ncc(CC(=O)OCC)s3)n2)cc1 | - | 42 | - | - | - | -
CC(C)(O)C(O)COc1c2ccoc2cc2oc(=O)ccc12 (stereo not given) | - | - | - | - | - | -
Cc1ccccc1OCC(O)Cn1c(=N)n(Cc2ccccc2)c2ccccc21 (stereo not given) | - | - | - | - | 39 | -
O=C(Nc1ccc(/C=C/c2nc3ccccc3o2)cc1)c1c(F)cccc1F | - | - | 53 | - | - | -
Cc1ccc(C(=O)OCC(=O)c2c[nH]c3ccccc23)cc1 | - | - | - | - | - | -
O=[N+]([O-])c1ccc2[nH]c(O)c(N=NC(=S)NCC3CCCO3)c2c1 (stereo not given) | - | - | - | - | - | -
CC(=O)Nc1cc(-c2ccc(F)cc2)cn2c(-c3ccc(F)c(Cl)c3)cnc12 | . | - | - | . | . | .
COc1cc(C(=O)Nc2cccc(NC(=O)c3ccccc3)c2)cc(OC)c1OC | - | - | - | - | - | -
CC(OC(=O)c1ccc2ccccc2c1)C(=O)N(C)Cc1ccccc1 (stereo not given) | - | - | - | 38 | - | -
CC(=O)O[C@@H]1C=C[C@@H](C#Cc2ccc(C(C)(C)C)cc2)O[C@@H]1COC(=O)NCc1ccccc1 | . | - | - | . | . | .
C/C(=N\NC(=O)c1ccccc1O)C1C(=O)c2ccccc2C1=O | - | - | - | 61 | - | -
CCCc1ccc(Oc2cn[nH]c2-c2ccc(O)c(C)c2O)cc1 | - | - | - | - | - | -
COc1ccc(NC(=O)c2cc3c(=O)n(C)c4ccccc4c3s2)cc1OC | - | - | - | 54 | - | -
CC(C)C[C@@H](CN(N=O)[C@@H](Cc1ccccc1)CN(C)N=O)N(CCc1ccccc1)N=O | - | - | - | - | - | -
O=C(NCCCNC(=O)c1cnccn1)c1cccc(F)c1 | - | - | - | - | - | -
CCOC(=O)c1cnc(-n2nc(C)cc2C)nc1NC1CCCCC1 | 74 | - | - | - | 71 | -
